Assay results: ChEMBL document CHEMBL1124366, “Synthesis and biological properties of N63-carboxamides of teicoplanin antibiotics. Structure-activity relationships” (J Med Chem, 1989)
Converted amounts (≈) assume the structure as drawn.

Key:
[1] = test system: Staphylococcus epidermidis; experiment: In vitro minimum inhibitory concentration against Staphylococcus epidermis ATCC 12228; format: functional
Enterococcus faecalis = experiment: In vitro minimum inhibitory concentration against Streptococcus faecalis ATCC 7080; format: functional
Staphylococcus aureus = experiment: In vitro minimum inhibitory concentration against Staphylococcus aureus Tour; format: functional
[2] = test system: Ac2-L-Lys-D-Ala-D-Ala peptide; experiment: Association constant with Ac2-L-Lys-D-Ala-D-Ala
Summary of the method: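 UV difference spectroscopy at 24 ± 2 °C in 4-cm unthermostated cells. Antibiotic was at 30 μM in 10% MeOH in sodium phosphate buffer, pH 9, and titrated with Ac2-L-Lys-D-Ala-D-Ala. ΔA was monitored at 294 nm. Ka was taken from the slope of a Scatchard plot.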

Streptococcus pneumoniae = experiment: In vitro minimum inhibitory concentration against Streptococcus pneumoniae UC41; format: functional
Streptococcus pyogenes [3] = experiment: Subcutaneously administration into mice infected with Streptococcus pyogenes C 203; format: functional; settings: sc
Summary of the method: (§1)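 Mice (five per treatment group, five groups) infected intraperitoneally with about 10⁵ cells of Strep. pyogenes C 203, about 100× the LD50. ED50 (mg/kg) was calculated from the percentage of mice surviving at each dose on day 7.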

Escherichia coli = experiment: In vitro minimum inhibitory concentration against Escherichia coli SKF 12140; format: functional
Proteus vulgaris = experiment: In vitro minimum inhibitory concentration against Proteus vulgaris X 19 ATCC 881; format: functional
Streptococcus pyogenes [4] = experiment: In vitro minimum inhibitory concentration against Streptococcus pyogenes C 203; format: functional
[5] = test system: Staphylococcus haemolyticus; experiment: In vitro minimum inhibitory concentration against Staphylococcus hemolyticus 602 cell line; format: functional; settings: strain 602
Streptococcus pyogenes [6] = experiment: In vivo effective dose given perorally to mice infected with Streptococcus pyogenes C 203; format: functional; settings: po; summary of the method: as §1
Pseudomonas aeruginosa = experiment: In vitro minimum inhibitory concentration against Pseudomonas aeruginosa ATCC 10145; format: functional

Row | Compound | MIC [1] [µg/mL] | MIC (Enterococcus faecalis) [µg/mL] | MIC (Staphylococcus aureus) [µg/mL] | Ka [2] [M⁻¹] | MIC (Streptococcus pneumoniae) [µg/mL] | ED50 (Streptococcus pyogenes [3]) [mg/kg] | MIC (Escherichia coli) [µg/mL] | MIC (Proteus vulgaris) [µg/mL] | MIC (Streptococcus pyogenes [4]) [µg/mL] | MIC [5] [µg/mL] | ED50 (Streptococcus pyogenes [6]) [mg/kg] | MIC (Pseudomonas aeruginosa) [µg/mL]
1 | CC(=O)N[C@@H]1[C@H](O[C@@H]2c3ccc(c(Cl)c3)Oc3cc4cc(c3O)Oc3ccc(cc3Cl)C[C@H]3NC(=O)[C@H](N)c5ccc(O)c(c5)Oc5cc(O)cc(c5)[C@H](NC3=O)C(=O)N[C@H]4C(=O)N[C@H]3C(=O)N[C@@H]2C(=O)N[C@H](C(=O)O)c2cc(O)cc(O)c2-c2cc3ccc2O)O[C@@H](CO)[C@@H](O)[C@@H]1O | 0.12 (≈ 0.0856 µM) | 1 (≈ 0.713 µM) | 0.5 (≈ 0.357 µM) | 32000 | 1 (≈ 0.713 µM) | 2.46 | > 128 | > 128 | 0.5 (≈ 0.357 µM) |  |  | 
2 | CNCCCNC(=O)[C@H]1NC(=O)[C@H]2NC(=O)[C@H](NC(=O)[C@@H]3NC(=O)[C@H]4NC(=O)[C@@H](Cc5ccc(c(Cl)c5)Oc5cc3cc(c5O[C@@H]3O[C@@H](CO)[C@@H](O)[C@H](O)[C@@H]3NC(=O)CCCCCCC(C)C)Oc3ccc(cc3Cl)[C@H]2O[C@@H]2O[C@@H](CO)[C@@H](O)[C@H](O)[C@@H]2NC(C)=O)NC(=O)[C@H](N)c2ccc(O)c(c2)Oc2cc(O)cc4c2)c2ccc(O)c(c2)-c2c(O[C@H]3O[C@H](CO)[C@@H](O)[C@@H](O)[C@@H]3O)cc(O)cc21 | 0.06 (≈ 0.0308 µM) | 0.12 (≈ 0.0615 µM) | 0.12 (≈ 0.0615 µM) | 66000 | 0.12 (≈ 0.0615 µM) | 0.14 |  |  | 0.06 (≈ 0.0308 µM) | 0.12 (≈ 0.0615 µM) | 112 | 
3 | CN(C)CCCCNC(=O)[C@H]1NC(=O)[C@H]2NC(=O)[C@H](NC(=O)[C@@H]3NC(=O)[C@H]4NC(=O)[C@@H](Cc5ccc(c(Cl)c5)Oc5cc3cc(c5O)Oc3ccc(cc3Cl)[C@H]2O)NC(=O)[C@H](N)c2ccc(O)c(c2)Oc2cc(O)cc4c2)c2ccc(O)c(c2)-c2c(O)cc(O)cc21 | 0.06 (≈ 0.0463 µM) | 0.12 (≈ 0.0925 µM) | 0.06 (≈ 0.0463 µM) |  | 0.12 (≈ 0.0925 µM) | 0.54 | 8 (≈ 6.17 µM) | 32 (≈ 24.7 µM) | 0.06 (≈ 0.0463 µM) | 0.12 (≈ 0.0925 µM) |  | 32 (≈ 24.7 µM)
4 | CNCCCN(C)C(=O)[C@H]1NC(=O)[C@H]2NC(=O)[C@H](NC(=O)[C@@H]3NC(=O)[C@H]4NC(=O)[C@@H](Cc5ccc(c(Cl)c5)Oc5cc3cc(c5O)Oc3ccc(cc3Cl)[C@H]2O)NC(=O)[C@H](N)c2ccc(O)c(c2)Oc2cc(O)cc4c2)c2ccc(O)c(c2)-c2c(O)cc(O)cc21 | 0.06 (≈ 0.0468 µM) | 0.12 (≈ 0.0935 µM) | 0.06 (≈ 0.0468 µM) |  | 0.12 (≈ 0.0935 µM) | 0.95 | 2 (≈ 1.56 µM) | 32 (≈ 24.9 µM) | 0.06 (≈ 0.0468 µM) | 0.06 (≈ 0.0468 µM) |  | 16 (≈ 12.5 µM)
5 | CN(C)CCCCCNC(=O)[C@H]1NC(=O)[C@H]2NC(=O)[C@H](NC(=O)[C@@H]3NC(=O)[C@H]4NC(=O)[C@@H](Cc5ccc(c(Cl)c5)Oc5cc3cc(c5O)Oc3ccc(cc3Cl)[C@H]2O)NC(=O)[C@H](N)c2ccc(O)c(c2)Oc2cc(O)cc4c2)c2ccc(O)c(c2)-c2c(O)cc(O)cc21 | 0.06 (≈ 0.0458 µM) | 0.12 (≈ 0.0915 µM) | 0.06 (≈ 0.0458 µM) |  | 0.12 (≈ 0.0915 µM) | 0.72 | 8 (≈ 6.1 µM) | 128 (≈ 97.6 µM) | 0.06 (≈ 0.0458 µM) | 0.12 (≈ 0.0915 µM) |  | 64 (≈ 48.8 µM)
6 | CN(C)CCN(C)C(=O)[C@H]1NC(=O)[C@H]2NC(=O)[C@H](NC(=O)[C@@H]3NC(=O)[C@H]4NC(=O)[C@@H](Cc5ccc(c(Cl)c5)Oc5cc3cc(c5O)Oc3ccc(cc3Cl)[C@H]2O)NC(=O)[C@H](N)c2ccc(O)c(c2)Oc2cc(O)cc4c2)c2ccc(O)c(c2)-c2c(O)cc(O)cc21 | 0.06 (≈ 0.0468 µM) | 0.12 (≈ 0.0935 µM) | 0.06 (≈ 0.0468 µM) |  | 0.06 (≈ 0.0468 µM) | 1.25 | 8 (≈ 6.23 µM) | 64 (≈ 49.9 µM) | 0.06 (≈ 0.0468 µM) | 0.06 (≈ 0.0468 µM) |  | 64 (≈ 49.9 µM)
7 | CN(C)CCCNC(=O)[C@H]1NC(=O)[C@H]2NC(=O)[C@H](NC(=O)[C@@H]3NC(=O)[C@H]4NC(=O)[C@@H](Cc5ccc(c(Cl)c5)Oc5cc3cc(c5O)Oc3ccc(cc3Cl)[C@H]2O)NC(=O)[C@H](N)c2ccc(O)c(c2)Oc2cc(O)cc4c2)c2ccc(O)c(c2)-c2c(O)cc(O)cc21 | 0.016 (≈ 0.0125 µM) | 0.12 (≈ 0.0935 µM) | 0.06 (≈ 0.0468 µM) | 55000 | 0.12 (≈ 0.0935 µM) | 0.31 | 8 (≈ 6.23 µM) | 16 (≈ 12.5 µM) | 0.06 (≈ 0.0468 µM) |  |  | 32 (≈ 24.9 µM)
8 | CC(=O)NC1C(O[C@@H]2c3ccc(c(Cl)c3)Oc3cc4cc(c3O)Oc3ccc(cc3Cl)C[C@H]3NC(=O)[C@H](N)c5ccc(O)c(c5)Oc5cc(O)cc(c5)[C@H](NC3=O)C(=O)N[C@H]4C(=O)N[C@H]3C(=O)N[C@@H]2C(=O)N[C@H](C(=O)NCCN2CCOCC2)c2cc(O)cc(O)c2-c2cc3ccc2O)OC(CO)C(O)C1O (stereo partly drawn) | 0.12 (≈ 0.0792 µM) | 0.5 (≈ 0.33 µM) | 0.12 (≈ 0.0792 µM) | 34000 | 1 (≈ 0.66 µM) |  | > 128 | > 128 | 0.5 (≈ 0.33 µM) |  |  | 
9 | CCOC(=O)CNC(=O)[C@H]1NC(=O)[C@H]2NC(=O)[C@H](NC(=O)[C@@H]3NC(=O)[C@H]4NC(=O)[C@@H](Cc5ccc(c(Cl)c5)Oc5cc3cc(c5O[C@@H]3O[C@@H](CO)[C@@H](O)[C@H](O)[C@@H]3NC(=O)CCCCCCC(C)C)Oc3ccc(cc3Cl)[C@H]2O[C@@H]2O[C@@H](CO)[C@@H](O)[C@H](O)[C@@H]2NC(C)=O)NC(=O)[C@H](N)c2ccc(O)c(c2)Oc2cc(O)cc4c2)c2ccc(O)c(c2)-c2c(O[C@H]3O[C@H](CO)[C@@H](O)[C@@H](O)[C@@H]3O)cc(O)cc21 | 0.12 (≈ 0.0611 µM) | 0.12 (≈ 0.0611 µM) | 0.25 (≈ 0.127 µM) | 120000 | 0.06 (≈ 0.0305 µM) | 0.1 |  |  | 0.06 (≈ 0.0305 µM) |  | > 300 | 
10 | CN(C)CCNC(=O)[C@H]1NC(=O)[C@H]2NC(=O)[C@H](NC(=O)[C@@H]3NC(=O)[C@H]4NC(=O)[C@@H](Cc5ccc(c(Cl)c5)Oc5cc3cc(c5O)Oc3ccc(cc3Cl)[C@H]2O)NC(=O)[C@H](N)c2ccc(O)c(c2)Oc2cc(O)cc4c2)c2ccc(O)c(c2)-c2c(O)cc(O)cc21 | 0.06 (≈ 0.0473 µM) | 0.12 (≈ 0.0946 µM) | 0.06 (≈ 0.0473 µM) |  | 0.12 (≈ 0.0946 µM) | 1.25 | 4 (≈ 3.15 µM) | 32 (≈ 25.2 µM) | 0.06 (≈ 0.0473 µM) | 0.06 (≈ 0.0473 µM) |  | 16 (≈ 12.6 µM)
11 | CNCCCNC(=O)[C@H]1NC(=O)[C@H]2NC(=O)[C@H](NC(=O)[C@@H]3NC(=O)[C@H]4NC(=O)[C@@H](Cc5ccc(c(Cl)c5)Oc5cc3cc(c5O)Oc3ccc(cc3Cl)[C@H]2O)NC(=O)[C@H](N)c2ccc(O)c(c2)Oc2cc(O)cc4c2)c2ccc(O)c(c2)-c2c(O)cc(O)cc21 | 0.06 (≈ 0.0473 µM) | 0.12 (≈ 0.0946 µM) | 0.06 (≈ 0.0473 µM) |  | 0.12 (≈ 0.0946 µM) | 0.95 | 4 (≈ 3.15 µM) | 16 (≈ 12.6 µM) | 0.06 (≈ 0.0473 µM) | 0.25 (≈ 0.197 µM) |  | 16 (≈ 12.6 µM)
12 | N[C@H]1C(=O)N[C@@H]2Cc3ccc(c(Cl)c3)Oc3cc4cc(c3O)Oc3ccc(cc3Cl)[C@@H](O)[C@@H]3NC(=O)[C@H](NC(=O)[C@@H]4NC(=O)[C@@H](NC2=O)c2cc(O)cc(c2)Oc2cc1ccc2O)c1ccc(O)c(c1)-c1c(O)cc(O)cc1[C@@H](C(=O)NCCCN1CCOCC1)NC3=O | 0.06 (≈ 0.0453 µM) | 0.12 (≈ 0.0906 µM) | 0.06 (≈ 0.0453 µM) |  | 0.12 (≈ 0.0906 µM) | 1.4 | 8 (≈ 6.04 µM) | 64 (≈ 48.3 µM) | 0.06 (≈ 0.0453 µM) | 0.12 (≈ 0.0906 µM) |  | 32 (≈ 24.1 µM)
13 | CC(=O)NC1C(O[C@@H]2c3ccc(c(Cl)c3)Oc3cc4cc(c3O)Oc3ccc(cc3Cl)C[C@H]3NC(=O)[C@H](N)c5ccc(O)c(c5)Oc5cc(O)cc(c5)[C@H](NC3=O)C(=O)N[C@H]4C(=O)N[C@H]3C(=O)N[C@@H]2C(=O)N[C@H](C(=O)NCCCN(C)C)c2cc(O)cc(O)c2-c2cc3ccc2O)OC(CO)C(O)C1O (stereo partly drawn) | 0.06 (≈ 0.0404 µM) | 0.25 (≈ 0.168 µM) | 0.12 (≈ 0.0807 µM) | 54000 | 0.25 (≈ 0.168 µM) | 2.2 | 64 (≈ 43.1 µM) | > 128 | 0.12 (≈ 0.0807 µM) |  |  | 
14 | NCCCCCCNC(=O)[C@H]1NC(=O)[C@H]2NC(=O)[C@H](NC(=O)[C@@H]3NC(=O)[C@H]4NC(=O)[C@@H](Cc5ccc(c(Cl)c5)Oc5cc3cc(c5O)Oc3ccc(cc3Cl)[C@H]2O)NC(=O)[C@H](N)c2ccc(O)c(c2)Oc2cc(O)cc4c2)c2ccc(O)c(c2)-c2c(O)cc(O)cc21 | 0.06 (≈ 0.0463 µM) | 0.12 (≈ 0.0925 µM) | 0.06 (≈ 0.0463 µM) |  | 0.06 (≈ 0.0463 µM) | 0.54 | 4 (≈ 3.08 µM) | 64 (≈ 49.3 µM) | 0.06 (≈ 0.0463 µM) | 0.12 (≈ 0.0925 µM) |  | 64 (≈ 49.3 µM)
15 | NCCCCNC(=O)[C@H]1NC(=O)[C@H]2NC(=O)[C@H](NC(=O)[C@@H]3NC(=O)[C@H]4NC(=O)[C@@H](Cc5ccc(c(Cl)c5)Oc5cc3cc(c5O)Oc3ccc(cc3Cl)[C@H]2O)NC(=O)[C@H](N)c2ccc(O)c(c2)Oc2cc(O)cc4c2)c2ccc(O)c(c2)-c2c(O)cc(O)cc21 | 0.06 (≈ 0.0473 µM) | 0.12 (≈ 0.0946 µM) | 0.06 (≈ 0.0473 µM) |  | 0.12 (≈ 0.0946 µM) | 0.54 | 8 (≈ 6.3 µM) | 32 (≈ 25.2 µM) | 0.06 (≈ 0.0473 µM) | 0.12 (≈ 0.0946 µM) |  | 32 (≈ 25.2 µM)
